Source: PubChem BioAssay AID2307 (NMMLSC, 2010)

Molecular target: Regulator of G-protein signaling 8 (Homo sapiens) (UniProt P57771)
Experiment: RGS8-Galphao interaction modulators, SAR follow-up, biochemical, multiplex bead flow cytometry, SAR compounds (AID 2307)
Conditions: bead-based flow cytometry, AF488-Galphao binding to RGS8; for Ki: measured here: Ki calculated from EC50
In short: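 System: Biotinylated human RGS8 captured on streptavidin beads, multiplexed bead sets | Medium: HEPES, NaCl, Lubrol and BSA buffer at pH 8.0 | Times: Bead–Galphao binding for 30–90 min at room temperature | Technique: Flow cytometry, median green bead fluorescence at 530 nm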

Chain of Regulator of G-protein signaling 8 (Homo sapiens) (P57771 whole entry, looked up): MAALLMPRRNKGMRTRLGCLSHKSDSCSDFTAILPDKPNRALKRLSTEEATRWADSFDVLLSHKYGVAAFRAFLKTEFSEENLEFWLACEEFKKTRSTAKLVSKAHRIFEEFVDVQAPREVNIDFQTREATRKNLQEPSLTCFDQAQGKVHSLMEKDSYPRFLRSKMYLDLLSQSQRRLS

SMILES | Ki | EC50
Cc1[nH]n(-c2ccccc2)c(=S)c1C=NCCCN=Cc1c(C)[nH]n(-c2ccccc2)c1=S | 430 nM | –
CN1CCN(C2=C(Cl)C(=O)C(c3cnc(N4CCCCC4)s3)=C(Cl)C2=O)CC1 | 20 nM | –
Cc1cccc(N2CCN(C(=O)Cn3sc4nc(C)cc(C)c4c3=O)CC2C)c1 (stereo not given) | 460 nM | –
O=C1C(Cl)=C(N2CCCCC2)C(=O)C(Cl)=C1c1cnc(N2CCCCC2)s1 | 60 nM | –
CC1(C)OC(=O)C(=Cc2ccc(-c3ccc(S(N)(=O)=O)cc3)o2)C(=O)O1 | 580 nM | –
CCC(=O)NC(c1ccc(C)cc1)c1cc([N+](=O)[O-])c2cccnc2c1O (stereo not given) | 3590 nM | –
COc1ccc(C2=CC(=O)C=CC2=O)cc1 | 150 nM | –
O=C(NCCCN1CCOCC1)c1sc2cc([N+](=O)[O-])ccc2c1Cl | 470 nM | –
CCN=c1scc(C)n1/N=C/c1ccc(O)c(O)c1O | 470 nM | –
CC(NC(=O)c1sc2cc([N+](=O)[O-])ccc2c1Cl)C(C)(C)C (stereo not given) | 170 nM | –
Cc1cccc(N2CCN(C(=O)COc3nsc4nc(C)cc(C)c34)CC2C)c1 (stereo not given) | 2640 nM | –
O=c1c2ccccc2sn1-c1ccc(S(=O)(=O)N2CCCC2)cc1 | 20 nM | –
CCOC(=O)c1sc(NC(=O)CSc2nnc(Cc3ccccc3)o2)c(C#N)c1C | 150 nM | –
NS(=O)(=O)c1ccc(N/N=C/c2ccc(O)c(O)c2O)c([N+](=O)[O-])c1 | 20 nM | 29 nM

The next lines start with the values.

Ki | EC50 | SMILES
340 nM | – | CCN(CC)S(=O)(=O)c1cccc(C(=O)N/N=C/c2ccc(O)c(O)c2O)c1
320 nM | – | O=C(Cc1csc(N2CCOCC2)n1)N/N=C/c1ccc(O)c(O)c1O
70 nM | – | CC(=O)OCCCNc1cc(Sc2nc3ccccc3s2)c2nonc2c1[N+](=O)[O-]
100 nM | – | O=C(COc1ccccc1C(=O)N/N=C/c1ccc(O)c(O)c1)N/N=C/c1ccc(O)c(O)c1
180 nM | – | Cc1[nH]n(-c2ccccc2)c(=S)c1C=Nc1cccc([N+](=O)[O-])c1
700 nM | – | COC(=O)CCC(=O)Nc1sc(C)c(C)c1C(N)=O
260 nM | – | CN=c1scc(C)n1/N=C/c1ccc(O)c(O)c1O
400 nM | – | Nc1c(C(=O)NCC2CCCO2)sc2nc3c(c(-c4ccco4)c12)CC/C3=C/c1ccco1 (stereo not given)
2590 nM | – | CCN(CC)S(=O)(=O)c1cccc(-c2n[nH]c(=S)n2/N=C/c2ccc(C(=O)OC)cc2)c1
110 nM | – | Cc1cc(Cl)ccc1N=c1ssnc1Cl
